B1: Osa-1-4 twister ribozyme (parent)
chain: CCGCCUAACACUGCCAAUGCCGGUCCCAAGCCCGGAUAAAAGUGGAGGGGGCGG

Variants of: B1
Assay: self-cleavage, relative activity (ratio to wild type); higher = more cleavage; co-transcriptional
Procedure, shortened: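 The 48 positions downstream of the cleavage site in a DNA template for a 54-nucleotide Oryza sativa twister ribozyme carried 97 % wild-type base and 1 % of each other base. After in vitro transcription (2 h, 37 °C) with co-transcriptional self-cleavage, the RNA was reverse-transcribed with a template-switching oligonucleotide, PCR-amplified and deep-sequenced. Relative activity is the fraction cleaved, judged by reads with or without upstream sequence and normalised to wild type.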
Work on C31A G51A yielded a self-cleavage of 0.04.
C31A G51U gave a self-cleavage of 0.04.
Work on C31A G51C yielded a self-cleavage of 0.02.
C32A C9A showed a self-cleavage of 0.05.
In the case of C32A C9U, the self-cleavage is reported as 0.05.
In the case of C32A C9G, the self-cleavage is reported as 0.06.
Variant C31A C33G has a self-cleavage of 0.02.
With C31A C33U the self-cleavage was 0.03.
For C31A C33A, the self-cleavage was 0.05.
In the case of C31A U43C, the self-cleavage is reported as 0.03.
C31A U43A gave a self-cleavage of 0.03.
Work on C31A U43G yielded a self-cleavage of 0.04.
For C31A G45C, the self-cleavage was 0.01.
With C31A G45U the self-cleavage was 0.02.
For C31A G45A, the self-cleavage was 0.02.
Variant C31G C32G has a self-cleavage of 0.1.
C31G C32A gave a self-cleavage of 0.02.
C31G C32U gave a self-cleavage of 0.04.
With C32A G48C the self-cleavage was 0.04.
In the case of C32A G48A, the self-cleavage is reported as 0.03.
For C32A G48U, the self-cleavage was 0.03.
In the case of C32A G42U, the self-cleavage is reported as 0.02.
Work on C32A G42C yielded a self-cleavage of 0.06.
With C32A G42A the self-cleavage was 0.06.
C31U U24A showed a self-cleavage of 0.02.
C31U U24G showed a self-cleavage of 0.03.
Variant C31U U24C has a self-cleavage of 0.05.
For C31U U18A, the self-cleavage was 0.9.
Work on C31U U18G yielded a self-cleavage of 0.82.
Variant C31U U18C has a self-cleavage of 0.87.
Variant C32A G30C has a self-cleavage of 0.03.
For C32A G30A, the self-cleavage was 0.02.
With C32A G30U the self-cleavage was 0.02.
In the case of G30U G54A, the self-cleavage is reported as 0.03.
With G30U G54U the self-cleavage was 0.05.
G30U G54C showed a self-cleavage of 0.03.
Work on C31U C9G yielded a self-cleavage of 0.16.
Variant C31U C9A has a self-cleavage of 0.11.
For C31U C9U, the self-cleavage was 0.32.
In the case of C31A G35U, the self-cleavage is reported as 0.05.
For C31A G35C, the self-cleavage was 0.03.
Work on C31A G35A yielded a self-cleavage of 0.05.
Work on C31A G48A yielded a self-cleavage of 0.02.
In the case of C31A G48U, the self-cleavage is reported as 0.01.
Work on C31A G48C yielded a self-cleavage of 0.02.
With G30U G53C the self-cleavage was 0.03.
For G30U G53A, the self-cleavage was 0.04.
With G30U G53U the self-cleavage was 0.04.
In the case of C31A C9U, the self-cleavage is reported as 0.03.
Variant C31A C9G has a self-cleavage of 0.04.
Variant C31A C9A has a self-cleavage of 0.02.
Variant G30U U12C has a self-cleavage of 0.03.
For G30U U12A, the self-cleavage was 0.03.
With G30U U12G the self-cleavage was 0.03.
C32A G23C gave a self-cleavage of 0.03.
With C32A G23U the self-cleavage was 0.48.
C32A G23A showed a self-cleavage of 0.17.
For C31A G49U, the self-cleavage was 0.02.
C31A G49C showed a self-cleavage of 0.01.
Work on C31A G49A yielded a self-cleavage of 0.02.
C31G U24C showed a self-cleavage of 0.03.
Work on C31G U24A yielded a self-cleavage of 0.04.
C31G U24G showed a self-cleavage of 0.02.
Variant C31U G53A has a self-cleavage of 0.19.
With C31U G53C the self-cleavage was 0.05.
In the case of C31U G53U, the self-cleavage is reported as 0.08.
With C31A U18G the self-cleavage was 0.05.
C31A U18A showed a self-cleavage of 0.04.
C31A U18C gave a self-cleavage of 0.04.
Work on C32A G35C yielded a self-cleavage of 0.05.
In the case of C32A G35U, the self-cleavage is reported as 0.07.
Variant C32A G35A has a self-cleavage of 0.06.
Variant C32A G51A has a self-cleavage of 0.07.
With C32A G51U the self-cleavage was 0.04.
For C32A G51C, the self-cleavage was 0.03.
Work on C32A U12G yielded a self-cleavage of 0.06.
With C32A U12C the self-cleavage was 0.04.
C32A U12A showed a self-cleavage of 0.07.
C31G G51C showed a self-cleavage of 0.04.
C31G G51A showed a self-cleavage of 0.08.
Variant C31G G51U has a self-cleavage of 0.05.
In the case of C31G G53A, the self-cleavage is reported as 0.08.
C31G G53U gave a self-cleavage of 0.07.
With C31G G53C the self-cleavage was 0.04.
C31G U18G gave a self-cleavage of 0.15.
C31G U18A showed a self-cleavage of 0.1.
C31G U18C gave a self-cleavage of 0.13.
In the case of C32A G45C, the self-cleavage is reported as 0.02.
C32A G45U showed a self-cleavage of 0.03.
Variant C32A G45A has a self-cleavage of 0.04.
With C31A G23A the self-cleavage was 0.03.
Work on C31A G23C yielded a self-cleavage of 0.02.
For C31A G23U, the self-cleavage was 0.02.
C32A U37C gave a self-cleavage of 0.13.
In the case of C32A U37G, the self-cleavage is reported as 0.18.
Work on C32A U37A yielded a self-cleavage of 0.14.
With C31A C32A the self-cleavage was 0.04.
Work on C31A C32U yielded a self-cleavage of 0.01.
C31A C32G showed a self-cleavage of 0.02.
Work on C31U G34C yielded a self-cleavage of 0.24.
Work on C31U G34A yielded a self-cleavage of 0.42.
C31U G34U showed a self-cleavage of 0.56.
Work on C32A C33A yielded a self-cleavage of 0.07.
For C32A C33U, the self-cleavage was 0.05.
With C32A C33G the self-cleavage was 0.03.
With C31A G53C the self-cleavage was 0.01.
In the case of C31A G53U, the self-cleavage is reported as 0.03.
C31A G53A gave a self-cleavage of 0.04.
With C32A G49U the self-cleavage was 0.04.
With C32A G49A the self-cleavage was 0.04.
With C32A G49C the self-cleavage was 0.03.
With C31U G19U the self-cleavage was 0.05.
For C31U G19C, the self-cleavage was 0.06.
For C31U G19A, the self-cleavage was 0.14.
In the case of C31U U12C, the self-cleavage is reported as 0.11.
C31U U12G gave a self-cleavage of 0.19.
With C31U U12A the self-cleavage was 0.28.
Work on G30U U18G yielded a self-cleavage of 0.04.
G30U U18C showed a self-cleavage of 0.04.
In the case of G30U U18A, the self-cleavage is reported as 0.03.
C31U G42U showed a self-cleavage of 0.03.
Work on C31U G42A yielded a self-cleavage of 0.09.
Variant C31U G42C has a self-cleavage of 0.07.
In the case of C31G G35C, the self-cleavage is reported as 0.04.
In the case of C31G G35U, the self-cleavage is reported as 0.12.
Work on C31G G35A yielded a self-cleavage of 0.15.
With C32A G19A the self-cleavage was 0.07.
C32A G19C gave a self-cleavage of 0.02.
In the case of C32A G19U, the self-cleavage is reported as 0.04.
Variant C31G G30A has a self-cleavage of 0.04.
In the case of C31G G30U, the self-cleavage is reported as 0.04.
Variant C31G G30C has a self-cleavage of 0.03.
Variant C32A G34U has a self-cleavage of 0.05.
Work on C32A G34A yielded a self-cleavage of 0.06.
C32A G34C showed a self-cleavage of 0.08.
For C32A G50U, the self-cleavage was 0.08.
Variant C32A G50C has a self-cleavage of 0.07.
With C32A G50A the self-cleavage was 0.05.
With C31G C9U the self-cleavage was 0.06.
For C31G C9G, the self-cleavage was 0.23.
C31G C9A gave a self-cleavage of 0.03.
Work on C31G G48U yielded a self-cleavage of 0.02.
For C31G G48C, the self-cleavage was 0.03.
C31G G48A gave a self-cleavage of 0.03.
Variant C31G G22U has a self-cleavage of 0.05.
For C31G G22C, the self-cleavage was 0.04.
C31G G22A showed a self-cleavage of 0.11.
For C31A G50A, the self-cleavage was 0.04.
Work on C31A G50U yielded a self-cleavage of 0.04.
C31A G50C showed a self-cleavage of 0.04.
Work on C31A G44C yielded a self-cleavage of 0.03.
C31A G44U gave a self-cleavage of 0.03.
C31A G44A showed a self-cleavage of 0.04.
In the case of C31U C52A, the self-cleavage is reported as 0.57.
With C31U C52G the self-cleavage was 0.75.
Variant C31U C52U has a self-cleavage of 0.96.
For C31U C32G, the self-cleavage was 0.08.
C31U C32U gave a self-cleavage of 0.09.
For C31U C32A, the self-cleavage was 0.05.
C31G G44A showed a self-cleavage of 0.08.
C31G G44C gave a self-cleavage of 0.07.
C31G G44U gave a self-cleavage of 0.05.
C31U G23U gave a self-cleavage of 0.04.
C31U G23C gave a self-cleavage of 0.04.
C31U G23A showed a self-cleavage of 0.07.
In the case of C31U G48C, the self-cleavage is reported as 0.05.
In the case of C31U G48U, the self-cleavage is reported as 0.04.

From the RNAGym collection of RNA variant scans (doi:10.1002/anie.201605470)
